Experimental data taken from ChEMBL document CHEMBL4330096, “Discovery of potent and selective 5-azaindazole inhibitors of leucine-rich repeat kinase 2 (LRRK2) - Part 1” (Bioorg Med Chem Lett, 2019).

Experiments:
[1] = target: T1, Ephrin type-B receptor 3 (Homo sapiens) (UniProt P54753); assay: Inhibition of EPHB3 (unknown origin) at 1 uM relative to control
T1 sequence (whole entry): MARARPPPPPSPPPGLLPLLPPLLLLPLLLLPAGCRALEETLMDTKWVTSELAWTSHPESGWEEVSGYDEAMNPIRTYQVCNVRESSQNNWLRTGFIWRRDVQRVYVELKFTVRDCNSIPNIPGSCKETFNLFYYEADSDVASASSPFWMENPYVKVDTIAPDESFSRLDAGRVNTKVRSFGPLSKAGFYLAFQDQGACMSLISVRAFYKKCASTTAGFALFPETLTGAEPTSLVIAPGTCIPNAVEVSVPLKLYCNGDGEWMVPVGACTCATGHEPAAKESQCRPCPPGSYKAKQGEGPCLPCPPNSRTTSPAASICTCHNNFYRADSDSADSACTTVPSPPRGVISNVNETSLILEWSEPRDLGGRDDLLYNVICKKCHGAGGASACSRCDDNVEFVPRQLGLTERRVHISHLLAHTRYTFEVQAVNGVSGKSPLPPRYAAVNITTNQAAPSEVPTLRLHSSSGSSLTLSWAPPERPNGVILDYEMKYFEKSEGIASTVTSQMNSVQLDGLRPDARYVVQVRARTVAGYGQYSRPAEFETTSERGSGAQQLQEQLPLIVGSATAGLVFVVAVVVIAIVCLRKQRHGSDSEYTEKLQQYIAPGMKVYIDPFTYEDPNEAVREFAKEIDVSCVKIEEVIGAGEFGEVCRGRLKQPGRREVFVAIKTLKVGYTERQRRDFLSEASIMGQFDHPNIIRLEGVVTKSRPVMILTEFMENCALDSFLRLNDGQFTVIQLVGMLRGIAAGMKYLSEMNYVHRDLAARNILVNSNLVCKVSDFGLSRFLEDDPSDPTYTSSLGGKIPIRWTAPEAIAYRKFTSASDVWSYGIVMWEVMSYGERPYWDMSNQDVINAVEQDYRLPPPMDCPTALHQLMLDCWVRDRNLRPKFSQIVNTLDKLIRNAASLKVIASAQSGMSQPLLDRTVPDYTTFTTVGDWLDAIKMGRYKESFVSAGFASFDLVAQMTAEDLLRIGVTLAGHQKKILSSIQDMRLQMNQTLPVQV
Method in brief: (§1)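 Single-point screen of each compound against a panel of 59 protein kinases, at 1 or 10 μM. The panel data are also summarised as a rescaled geometric mean selectivity score.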

[2] = target: Mitogen-activated protein kinase 3 (Homo sapiens) (UniProt P27361); assay: Inhibition of ERK1 (unknown origin) at 1 uM relative to control; method in brief: as §1
Mitogen-activated protein kinase 3 (Homo sapiens), sequence (P27361 whole entry): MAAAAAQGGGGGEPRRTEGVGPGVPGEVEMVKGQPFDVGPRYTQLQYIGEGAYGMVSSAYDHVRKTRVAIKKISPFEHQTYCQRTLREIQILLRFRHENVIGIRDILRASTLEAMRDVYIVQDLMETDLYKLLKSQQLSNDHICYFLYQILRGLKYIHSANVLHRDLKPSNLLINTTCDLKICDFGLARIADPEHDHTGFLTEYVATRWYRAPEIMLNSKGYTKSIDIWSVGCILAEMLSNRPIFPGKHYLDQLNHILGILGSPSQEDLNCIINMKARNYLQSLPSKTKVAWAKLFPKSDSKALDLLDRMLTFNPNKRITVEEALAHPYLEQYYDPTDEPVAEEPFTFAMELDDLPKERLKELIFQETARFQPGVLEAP

[3] = target: Insulin receptor-related protein (Homo sapiens) (UniProt P14616); assay: Inhibition of IRR (unknown origin) at 1 uM relative to control; method in brief: as §1
Insulin receptor-related protein (Homo sapiens), sequence (P14616 27-742 limits assumed): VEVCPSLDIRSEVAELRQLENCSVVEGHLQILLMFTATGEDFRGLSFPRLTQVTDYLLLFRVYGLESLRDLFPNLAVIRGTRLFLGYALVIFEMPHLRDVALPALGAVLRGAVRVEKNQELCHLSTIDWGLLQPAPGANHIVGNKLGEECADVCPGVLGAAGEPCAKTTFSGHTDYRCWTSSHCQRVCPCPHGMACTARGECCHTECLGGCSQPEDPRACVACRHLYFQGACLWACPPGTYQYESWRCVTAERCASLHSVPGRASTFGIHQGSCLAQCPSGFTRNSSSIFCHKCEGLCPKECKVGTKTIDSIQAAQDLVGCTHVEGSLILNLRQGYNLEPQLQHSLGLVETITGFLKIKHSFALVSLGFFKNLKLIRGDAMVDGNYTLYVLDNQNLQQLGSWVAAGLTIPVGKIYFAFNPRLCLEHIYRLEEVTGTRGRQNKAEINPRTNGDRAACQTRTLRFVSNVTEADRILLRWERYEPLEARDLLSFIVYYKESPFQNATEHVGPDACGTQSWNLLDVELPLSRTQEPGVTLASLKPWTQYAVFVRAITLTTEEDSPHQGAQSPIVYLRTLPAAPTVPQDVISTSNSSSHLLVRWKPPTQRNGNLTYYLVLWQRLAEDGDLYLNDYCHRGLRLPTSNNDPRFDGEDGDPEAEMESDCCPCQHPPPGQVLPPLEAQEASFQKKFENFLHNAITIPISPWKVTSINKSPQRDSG
Insulin receptor-related protein (Homo sapiens), sequence (P14616 747-1297 limits assumed): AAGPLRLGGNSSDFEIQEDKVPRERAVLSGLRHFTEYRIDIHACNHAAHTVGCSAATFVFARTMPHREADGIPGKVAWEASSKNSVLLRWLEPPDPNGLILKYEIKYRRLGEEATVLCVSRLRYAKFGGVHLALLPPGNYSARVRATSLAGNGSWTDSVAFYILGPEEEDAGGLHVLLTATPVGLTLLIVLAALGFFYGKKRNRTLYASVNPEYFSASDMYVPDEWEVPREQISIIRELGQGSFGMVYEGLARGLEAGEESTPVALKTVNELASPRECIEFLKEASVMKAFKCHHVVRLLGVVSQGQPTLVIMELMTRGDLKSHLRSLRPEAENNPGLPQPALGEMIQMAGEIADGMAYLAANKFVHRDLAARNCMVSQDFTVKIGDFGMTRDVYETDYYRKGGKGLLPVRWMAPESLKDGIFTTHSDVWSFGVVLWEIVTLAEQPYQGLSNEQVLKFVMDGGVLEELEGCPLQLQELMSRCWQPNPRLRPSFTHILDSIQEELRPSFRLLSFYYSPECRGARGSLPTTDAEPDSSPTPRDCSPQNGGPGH

[4] = target: Ribosomal protein S6 kinase alpha-5 (Homo sapiens) (UniProt O75582); assay: Inhibition of MSK1 (unknown origin) at 1 uM relative to control
Ribosomal protein S6 kinase alpha-5 (Homo sapiens), sequence (O75582 whole entry, looked up): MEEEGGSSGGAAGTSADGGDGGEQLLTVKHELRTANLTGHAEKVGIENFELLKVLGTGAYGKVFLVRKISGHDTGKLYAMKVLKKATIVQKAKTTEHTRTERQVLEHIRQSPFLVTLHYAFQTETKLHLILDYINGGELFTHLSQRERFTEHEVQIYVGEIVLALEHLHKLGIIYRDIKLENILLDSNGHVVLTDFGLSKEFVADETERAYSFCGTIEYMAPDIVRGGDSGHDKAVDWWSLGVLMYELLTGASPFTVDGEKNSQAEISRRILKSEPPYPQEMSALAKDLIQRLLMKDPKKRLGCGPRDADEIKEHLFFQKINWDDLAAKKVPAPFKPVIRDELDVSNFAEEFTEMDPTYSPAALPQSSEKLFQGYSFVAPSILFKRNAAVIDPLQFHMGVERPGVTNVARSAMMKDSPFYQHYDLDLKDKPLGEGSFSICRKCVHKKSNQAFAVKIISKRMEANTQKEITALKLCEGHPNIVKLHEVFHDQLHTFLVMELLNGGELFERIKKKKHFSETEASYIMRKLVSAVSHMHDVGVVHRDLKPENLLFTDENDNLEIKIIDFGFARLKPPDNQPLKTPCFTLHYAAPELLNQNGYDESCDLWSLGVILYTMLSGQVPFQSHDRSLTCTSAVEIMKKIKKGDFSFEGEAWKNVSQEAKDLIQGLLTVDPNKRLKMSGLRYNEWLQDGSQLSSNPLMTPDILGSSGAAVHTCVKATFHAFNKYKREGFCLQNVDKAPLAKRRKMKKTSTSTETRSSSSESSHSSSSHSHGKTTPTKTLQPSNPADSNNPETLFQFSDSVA
Method in brief: (§2)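 Single-concentration screen of each compound against a 59-protein-kinase panel, run at 10 µM or 1 µM. Activity relative to control is shown as a heat map across the panel.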

[5] = target: T2, Serine/threonine-protein kinase Nek2 (Homo sapiens) (UniProt P51955); assay: Inhibition of NEK2a (unknown origin) at 1 uM relative to control; method in brief: as §2
T2 sequence (whole entry): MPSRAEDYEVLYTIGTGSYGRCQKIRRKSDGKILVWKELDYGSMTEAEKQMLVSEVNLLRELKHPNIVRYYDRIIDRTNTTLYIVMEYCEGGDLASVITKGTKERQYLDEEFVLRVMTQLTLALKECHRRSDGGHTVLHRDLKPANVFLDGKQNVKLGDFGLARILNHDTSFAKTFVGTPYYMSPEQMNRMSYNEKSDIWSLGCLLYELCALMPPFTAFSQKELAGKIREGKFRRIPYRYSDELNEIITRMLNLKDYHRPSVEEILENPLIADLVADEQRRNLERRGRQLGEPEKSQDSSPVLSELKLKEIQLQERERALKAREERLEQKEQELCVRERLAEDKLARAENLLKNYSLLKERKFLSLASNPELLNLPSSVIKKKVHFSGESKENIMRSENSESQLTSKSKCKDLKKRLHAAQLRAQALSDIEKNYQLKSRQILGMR

[6] = target: Protein kinase C alpha type (Homo sapiens) (UniProt P17252); assay: Inhibition of PKCa (unknown origin) at 1 uM relative to control; method in brief: as §2
[7] = target: T3, Protein kinase C zeta type (Homo sapiens) (UniProt Q05513); assay: Inhibition of PKCz (unknown origin) at 1 uM relative to control; method in brief: as §2
T3 sequence (whole entry): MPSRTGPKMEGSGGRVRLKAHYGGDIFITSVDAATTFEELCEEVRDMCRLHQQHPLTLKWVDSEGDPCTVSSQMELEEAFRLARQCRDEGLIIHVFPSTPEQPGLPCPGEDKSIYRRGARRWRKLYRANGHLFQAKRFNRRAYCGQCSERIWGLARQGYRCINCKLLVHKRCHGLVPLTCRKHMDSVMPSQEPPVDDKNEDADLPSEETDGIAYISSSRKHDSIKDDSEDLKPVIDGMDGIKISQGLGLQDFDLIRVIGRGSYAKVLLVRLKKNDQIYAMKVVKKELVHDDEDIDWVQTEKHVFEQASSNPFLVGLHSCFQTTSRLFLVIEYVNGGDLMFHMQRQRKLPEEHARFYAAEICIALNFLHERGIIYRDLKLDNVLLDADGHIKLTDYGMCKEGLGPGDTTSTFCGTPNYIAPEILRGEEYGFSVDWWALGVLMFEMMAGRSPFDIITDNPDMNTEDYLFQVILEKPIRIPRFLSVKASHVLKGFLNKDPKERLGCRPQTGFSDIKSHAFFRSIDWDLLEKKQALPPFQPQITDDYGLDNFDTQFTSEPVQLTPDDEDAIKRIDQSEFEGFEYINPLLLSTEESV

[8] = target: Ribosomal protein S6 kinase alpha-3 (Homo sapiens) (UniProt P51812); assay: Inhibition of RSK2 (unknown origin) at 1 uM relative to control
Ribosomal protein S6 kinase alpha-3 (Homo sapiens), sequence (P51812 whole entry): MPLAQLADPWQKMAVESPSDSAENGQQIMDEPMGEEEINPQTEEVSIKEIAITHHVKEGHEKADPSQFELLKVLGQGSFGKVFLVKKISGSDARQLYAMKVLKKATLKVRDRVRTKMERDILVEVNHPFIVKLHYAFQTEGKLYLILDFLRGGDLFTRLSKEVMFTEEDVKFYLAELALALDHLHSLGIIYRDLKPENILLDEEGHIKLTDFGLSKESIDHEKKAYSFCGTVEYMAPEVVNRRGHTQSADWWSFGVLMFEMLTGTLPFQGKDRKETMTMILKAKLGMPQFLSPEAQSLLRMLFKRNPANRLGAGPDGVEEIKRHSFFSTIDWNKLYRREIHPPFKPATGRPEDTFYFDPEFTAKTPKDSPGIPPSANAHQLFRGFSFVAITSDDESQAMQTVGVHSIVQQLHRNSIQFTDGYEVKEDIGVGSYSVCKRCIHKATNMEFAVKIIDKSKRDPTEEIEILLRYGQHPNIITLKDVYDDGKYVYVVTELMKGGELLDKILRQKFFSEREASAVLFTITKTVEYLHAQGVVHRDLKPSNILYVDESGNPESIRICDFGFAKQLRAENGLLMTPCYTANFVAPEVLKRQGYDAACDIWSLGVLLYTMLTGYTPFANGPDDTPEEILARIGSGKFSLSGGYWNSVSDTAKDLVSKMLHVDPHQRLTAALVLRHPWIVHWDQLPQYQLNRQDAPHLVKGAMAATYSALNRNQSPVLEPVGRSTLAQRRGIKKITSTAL
Method in brief: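 Single-concentration screen across a panel of 59 protein kinases, with each compound tested at one fixed concentration. The read-out is residual kinase activity relative to control. Panel results are also condensed into a rescaled geometric mean (RGM) selectivity score.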

SMILES	inhibition [1]	inhibition [2]	inhibition [3]	inhibition [4]	inhibition [5]	inhibition [6]	inhibition [7]	inhibition [8]
c1cc(-c2n[nH]c3ccnc(OC4CCOCC4)c23)cc(N2CCOCC2)n1	0%	37%	3%	0%	0%	0%	1%	0%
CC(C)n1cc(-c2n[nH]c3ccnc(OC4CCOCC4)c23)cn1	0%	28%	45%	18%	8%	0%	14%	58%
